Source: PubChem (several laboratories)
IMP-1 inhibitor – blocks Pseudomonas aeruginosa IMP-1 metallo-beta-lactamase | purified IMP-1, nitrocefin hydrolysis, epi-absorbance fluorescence | inhibition, % at 5.6 µM | actives 0.45% (n = 290,000);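 active means inhibition above the mean plus 3 SD of all compounds in the same screening run, cut at about 4.5% in these data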
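System: purified IMP-1 / Input: IMP-1 dispensed at 0.2 nM / Medium: 50 mM HEPES pH 7.1, 50 µM ZnSO4, 0.05% Brij 35 / Timing: 15 min enzyme–compound preincubation, then 25 min nitrocefin reaction, 25 °C / Technique: plate fluorescence quenching by hydrolysis product, ex 480/em 530 nm / Repeats: singlicate testing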
PvdQ acylase – P. aeruginosa PvdQ acylase inhibition. purified PvdQ acylase, fluorescence plate reader. inhibition, % at 10 µM. actives 0.063% (n = 340,000); in the data active means inhibition above about 30%, passing the limit was not always enough
VIM-2 inh – blocks Pseudomonas aeruginosa VIM-2 metallo-beta-lactamase; purified VIM-2, nitrocefin hydrolysis, epi-absorbance fluorescence; AID 1527; actives 0.89% (n = 290,000); inhibition, % at 5.6 µM;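 active means inhibition above the mean of all tested compounds plus 3 SD, cutoff set per screening run, cut at about 7.5% in these data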;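 further: red hydrolysis product quenches plate fluorescence so inhibitors raise well fluorescence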
MIN6 prolif – induces beta-cell replication in MIN6 cells; MIN6 cells proliferation, ATPlite luminescence, 48 h; cells starved in 0.2% serum; 100% = growth in 10% serum; proliferation, % at 10 µM; actives 0.29% (n = 330,000); AID 2380;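 active means compounds whose signal lies at least 3.5 SD above the mean of all wells on their plate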
HKDC1 inh – blocks human hexokinase HKDC1 activity; Q2TB90; recombinant HKDC1, G6PDH/diaphorase resazurin coupled fluorescence; inhibition, % at 20 µM; actives 0.16% (n = 340,000);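 active means inhibition above about 35% when tested at 20 µM, limit read from the data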
Target sequence (Q2TB90 whole entry, looked up): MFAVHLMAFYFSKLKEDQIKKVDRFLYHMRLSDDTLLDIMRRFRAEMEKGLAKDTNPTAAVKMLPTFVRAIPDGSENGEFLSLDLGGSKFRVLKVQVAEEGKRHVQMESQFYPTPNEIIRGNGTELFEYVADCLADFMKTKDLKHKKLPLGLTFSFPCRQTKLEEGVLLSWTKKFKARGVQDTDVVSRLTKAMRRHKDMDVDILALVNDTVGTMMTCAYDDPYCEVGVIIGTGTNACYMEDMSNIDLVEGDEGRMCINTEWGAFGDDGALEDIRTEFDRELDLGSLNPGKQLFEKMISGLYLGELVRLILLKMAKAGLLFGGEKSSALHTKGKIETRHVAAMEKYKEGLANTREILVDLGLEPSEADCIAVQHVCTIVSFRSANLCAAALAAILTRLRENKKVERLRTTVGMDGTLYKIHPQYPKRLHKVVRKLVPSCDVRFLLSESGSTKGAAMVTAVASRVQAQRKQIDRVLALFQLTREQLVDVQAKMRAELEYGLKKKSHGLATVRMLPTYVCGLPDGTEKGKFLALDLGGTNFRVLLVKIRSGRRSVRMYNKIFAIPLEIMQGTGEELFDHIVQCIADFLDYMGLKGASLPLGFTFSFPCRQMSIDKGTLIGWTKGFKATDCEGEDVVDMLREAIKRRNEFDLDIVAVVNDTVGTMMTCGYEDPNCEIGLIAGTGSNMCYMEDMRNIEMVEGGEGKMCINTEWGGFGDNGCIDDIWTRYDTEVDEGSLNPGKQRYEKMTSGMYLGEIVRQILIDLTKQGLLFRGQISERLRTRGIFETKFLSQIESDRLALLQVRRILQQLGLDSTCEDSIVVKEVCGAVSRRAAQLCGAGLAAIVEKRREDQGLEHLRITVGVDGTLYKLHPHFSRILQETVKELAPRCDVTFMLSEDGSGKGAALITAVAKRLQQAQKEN
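Assay system – recombinant HKDC1 (HK5) hexokinase enzyme, produced in-house · Input – HKDC1 at 5 µg/mL · Reagent – glucose plus 1 mM ATP as hexokinase substrates · Timing – 90 min reaction incubation at room temperature, dark · Measured by – G6PDH/diaphorase-coupled fluorescence, 1 mM NADP, 100 µM resazurin, 525/613 nm · Benchmarks – DMSO-enzyme wells negative, buffer-substituted wells positive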
ATG4B inh – ATG4B (human) cysteine protease inhibition; Q9Y4P1; ATG4B cleavage of LC3-PLA2, NBD-HPC fluorescence, 1 h; inhibition, % at 8.33 µM; actives 0.51% (n = 340,000); AID 504462; in the data active means inhibition above about 40%
HKDC1 act conf – confirmation of human HKDC1 activators. shares compounds with HKDC1 inh. recombinant HKDC1, G6PDH/diaphorase resazurin fluorescence; stronger effect = lower value. inhibition, % at 20 µM. actives 14% (n = 740). AID 504708;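 active means inhibition at or below a set negative limit, negative inhibition meaning the enzyme was activated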
Numbers stand for hits; - = inactive; . = no result shown. Shown are actives, neighbours in structure and some others; about 2% of the full set was active somewhere.

SMILES	IMP-1 inhibitor	PvdQ acylase	VIM-2 inh	MIN6 prolif	HKDC1 inh	ATG4B inh	HKDC1 act conf
COc1cc(/C=C2\SC(=Nc3ccccc3)NC2=O)cc(Cl)c1O	-	-	-	-	-	-	.
CCCOc1ccc(/C=N/NC(=S)Nc2ccccc2[N+](=O)[O-])c(O)c1	-	.	-	.	-	-	-47.6
COc1cc(/C=C2\SC(=Nc3ccc(Cl)c(C(=O)O)c3)NC2=O)c(Br)c(Br)c1O	-	-	-	-	40	-	-
COC(=O)c1cc(=O)n(Cc2ccc(OC)cc2)c(=NCc2ccc(OC)cc2)s1	-	-	-	-	-	-	-
CC(C)CNC(=O)COC(=O)CNC(=O)c1cc(Cl)cc([N+](=O)[O-])c1	-	-	-	-	-	-	-
Cc1ccc2cc(C=C(C#N)C#N)c(N3CCCCC3)nc2c1	-	-	-	-	41	-	-
Cn1c(=O)[nH]c(=O)c2c1nc(N1CCCCCC1)n2CCOc1ccccc1	-	-	-	-	-	-	.
COc1ccc(NC(=O)NNC(=O)C(C)Oc2ccc3ccccc3c2)cc1 (stereo not drawn)	-	-	-	-	-	-	.
COc1ccc(CCNC(=O)CCC(=O)NC2CCCC(C)C2C)cc1OC (stereo not drawn)	-	-	-	-	-	-	.
COc1ccc(CC(=O)N(Cc2ccccc2)c2ccc(C)cc2)cc1S(=O)(=O)N1CCOCC1	.	-	.	-	-	-	-
Cc1ccccc1C(=O)Nc1ccc2c(C#N)c3nc4ccccc4nc3n2c1	-	-	-	-	37	-	-
COc1ccc(-c2nc3c(c(=O)n(C)c(=O)n3C)n2CC2CC(c3ccccc3)=NO2)cc1OC (stereo not drawn)	-	-	-	-	-	-	-32.8
CCN(CC)Cc1cc(O)c(CN(CC)CC)cc1O	-	-	-	.	47.2	-	-
CN(C)c1ccc2nc3ccc(=[N+](C)C)cc-3sc2c1	-	-	-	-	36	-	-
CNC(C)C#Cc1ccc2c(=O)c3cc(C)c(C)cc3oc2c1 (stereo not drawn)	.	-	.	-	-	-	.
CC1CCc2c(c3ccccc3n2C(=O)CCl)C1 (stereo not drawn)	-	-	-	-	46	-	-
CCOC(=O)c1c(C)sc2c1N(C(=O)CCl)c1cc(Cl)ccc1S2	-	-	-	-	45.5	-	-
COc1cc(/C=C/C(=O)OCC(=O)NCCN2C(=O)CSC2=O)ccc1OCC#N	.	-	.	-	-	-	.
COc1ccc(C(=O)/C=C/c2ccsc2)cc1CSCC(=O)O	-	-	-	-	36	-	-
Cc1ccccc1Nc1nc(N)nc(CSc2nnc3sc4ccccc4n23)n1	-	-	-	-	35.9	-	-
Cc1ccc(NC(=S)N2CC(C)OC(C)C2)cc1C (stereo not drawn)	-	-	-	-	-	-	.
Cc1c(CCOC(=O)CC23CC4CC(CC(C4)C2)C3)sc[n+]1CC(=O)c1ccccc1	-	-	-	-	-	-	.
COc1ccc(C2=CC3=C(Br)C(=O)C(C)(OC(=O)c4ccco4)C(=O)C3=CO2)cc1 (stereo not drawn)	.	-	.	-	42	82	-
Cc1nc(N2CCN(C(=O)c3ccco3)CC2)c2oc3ccccc3c2n1	.	-	.	-	-	-	.
O=C1C=CC(=O)C(C2=C3C(=O)N(CCc4ccccc4)CC(=O)N3CCC2)=C1	-	-	-	-	63.1	-	-
SMILES	IMP-1 inhibitor	PvdQ acylase	VIM-2 inh	MIN6 prolif	HKDC1 inh	ATG4B inh	HKDC1 act conf
Cc1cc(SCc2cccc([N+](=O)[O-])c2)nc(=O)[nH]1	-	-	-	-	-	-	.
Cc1ccc(N2C(=O)CSC2c2cccnc2)c(Cl)c1 (stereo not drawn)	-	-	-	-	-	-	.
O=c1[nH]nc(Cc2ccc3ccccc3n2)c2ccccc12	-	-	-	-	-	-	.
Cc1cc2c(SCC(=O)NC3CCCC3)ncnc2s1	-	-	-	-	-	-	.
CN1C(=O)c2ccccc2C(C(=O)NCC2CCCO2)C1c1c[nH]c2ccccc12 (stereo not drawn)	-	-	-	-	-	-	.
Cc1sc2ncnc(SCC(=O)N3c4ccccc4Sc4ccc(Cl)cc43)c2c1C	-	-	-	-	-	-	.
O=C(COc1ccccc1Cl)NCCCNC(=O)c1ccco1	-	-	-	-	-	-	.
S=C1Cc2ccccc2N1	-	-	-	.	-	-	-191.7
CCc1ccc2c(c1)C(NC(C)=O)C(=O)N2CCN1CCOCC1 (stereo not drawn)	-	-	-	-	80	-	-
